Measured values reported in publication PMC8247405 (British Journal of Clinical Pharmacology, 2020).

What was measured:
[1] = system: Zucker diabetic fatty (ZDF) rats; experiment: Plasma fructosamine in ZDF rats; assay type: in vivo, rat; details: any dose, 5‐week treatment
Outline: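 ZDF rats were fed control chow or test-compound chow (0.002–0.0245% w/w) from 9 weeks of age; lean rats served as reference. K₂-EDTA blood was drawn from the caudal vein under isoflurane at baseline and after 5 weeks. It was centrifuged at 4°C, 10 min, 10 000 g, and plasma was stored at −80°C. Fructosamine was measured on a clinical chemistry analyser by a blinded experimenter.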

[2] = Plasma pharmacokinetics of SAR247799 in diabetic rats, 5-week chow dosing; assay type: in vivo, Zucker diabetic fatty (ZDF) rats; details: ZDF rats; for C (plasma concentration), mean / C (plasma concentration), median: 5 weeks postdosing; for AUC 0–24, mean / AUC 0–24, median: AUC0–24 = C × 24
Outline: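 ZDF rats received test compound in chow at 0.002, 0.007 or 0.0245% w/w for 5 weeks. Plasma taken at 5 weeks was assayed by LC-MS/MS. AUC0–24 was computed as C × 24, taking the 5-week concentration as the average over the dosing interval.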

[3] = system: type‐2 diabetes patients; details: human, in vivo
[4] = system: type‐2 diabetes patients; details: human, in vivo; remark: listed apart in the source
[5] = system: Zucker diabetic fatty (ZDF) rats; experiment: Renal function; assay type: in vivo, rat; details: 5 weeks
Outline: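 ZDF rats on control or test-compound chow (0.002, 0.007, 0.0245% w/w) for 5 weeks, with lean controls. Creatinine clearance = urinary creatinine × urine volume / plasma creatinine, in µL/min. Kruskal–Wallis with Wilcoxon post hoc tests versus ZDF control.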

[6] = Plasma pharmacokinetics in type-2 diabetes patients; assay type: in vivo, human; details: for AUC 0–24, mean / AUC 0–24, median / Cmax, mean / Cmax, median / Tmax, mean / Tmax, median / Rac_AUC 0–24 (accumulation ratio), mean / Rac_AUC 0–24 (accumulation ratio), median / Rac_C max (accumulation ratio), mean / Rac_C max (accumulation ratio), median: n 15
Outline: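 Type-2 diabetes patients received 1 or 5 mg test compound orally once daily for 28 days (15 per dose cohort). Plasma was sampled at 4 and 12 h postdose on day 1, predose on days 2, 3 and 7, and 3 h postdose on days 14, 21 and 28. Samples were assayed by validated LC-MS/MS (LLOQ 5 ng/mL). Cmax, tmax, trapezoidal AUC0–24 and accumulation ratio were derived by a Bayesian population PK model built in healthy subjects.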

[7] = system: Zucker diabetic fatty (ZDF) rats; experiment: Heart rate in ZDF rats; assay type: in vivo, rat; details: low, intermediate and high dose, 5 weeks
[8] = system: type‐2 diabetes patients; details: human, in vivo; remark: listed apart in the source
[9] = system: type‐2 diabetes patients; details: human, in vivo; remark: listed apart in the source
[10] = system: type‐2 diabetes patients; parameters: species or system human; details: in vivo
[11] = system: Zucker diabetic fatty (ZDF) rats; experiment: Peripheral blood lymphocyte count in ZDF rats; assay type: in vivo, rat; details: 5 weeks
Outline: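 Male ZDF Fa/Fa rats, randomised by body weight at 9 weeks to control chow or chow with test compound at 0.002, 0.007 or 0.0245% w/w for 5 weeks; lean Fa/+ rats on control chow served as reference. Caudal-vein K₂-EDTA blood was taken under 1.5–2% isoflurane at baseline and 5 weeks. Lymphocytes were counted in fresh blood. Analysis was blinded, with 1-way ANOVA and Dunnett's test versus ZDF control.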

[12] = cited from earlier work
[13] = 0.007% (w/w) in chow (intermediate)

In the case of `Cc1cc(-c2nc3cnc(Oc4cccc(Cl)c4)nc3o2)cc(C)c1OCC(=O)O` [SAR247799], the “effect on plasma fructosamine” value [1] is reported as “did not alter fructosamine levels”, the “C (plasma concentration), mean” value ([2]; 0.002% (w/w) in chow (low)) is reported as 0.0944 µg/mL and the “C (plasma concentration), median” value ([2]; 0.002% (w/w) in chow (low)) is reported as 0.0917 µg/mL. The “AUC 0–24, mean” value ([2]; 0.002% (w/w) in chow (low)) was 2270 ng·h/mL, the “AUC 0–24, median” value ([2]; 0.002% (w/w) in chow (low)) was 2200 ng·h/mL and the “C (plasma concentration), mean” value [2, 13] was 0.423 µg/mL. The “C (plasma concentration), median” value [2, 13] was 0.432 µg/mL, the “AUC 0–24, mean” value [2, 13] was 10200 ng·h/mL and the “AUC 0–24, median” value [2, 13] was 10400 ng·h/mL. For the same compound, the “C (plasma concentration), mean” value ([2]; 0.0245% (w/w) in chow (high)) was 4.43 µg/mL, the “C (plasma concentration), median” value ([2]; 0.0245% (w/w) in chow (high)) was 4.60 µg/mL and the “AUC 0–24, mean” value ([2]; 0.0245% (w/w) in chow (high)) was 106000 ng·h/mL. For the same compound, the “AUC 0–24, median” value ([2]; 0.0245% (w/w) in chow (high)) was 110000 ng·h/mL, the “increase in plasma concentration, high vs intermediate dose” value ([2]; for a 3.5‐fold increase in dose) was 10.5 fold and the “steady state AUC0–24h” value ([2]; intermediate dose) was 10.2 µg/mL. The “steady state AUC0–24h” value ([2]; low dose) was 2.27 µg/mL, the “lymphocytes, mean reductions vs placebo” value [3] was less than 8% and the “effect on blood pressure” value [4] was “did not affect blood pressure”. For the same compound, the “change in creatinine clearance” value ([5]; high dose) was “lesser (nonsignificant) increase”, the “reduction in urinary protein:creatinine ratio” value ([5]; high dose) was “statistically significant” and the “effect on urinary output” value ([5]; intermediate dose) was “significantly blunted the increase in urinary output”. The “fractional excretion of electrolytes (Na+ and Cl−)” value ([5]; intermediate dose) was “levels similar to lean control rats”, the “increase in creatinine clearance compared to vehicle‐treated ZDF rats” value ([5]; intermediate dose) was 2.5 fold and the “reduction in urinary protein:creatinine ratio” value ([5]; intermediate dose) was “statistically significant”. The “change in creatinine clearance” value ([5]; low dose) was “no increase”, the “effect on urinary protein:creatinine ratio” value ([5]; low to high dose) was “dose‐dependent reduction” and the “effect on urinary protein:creatinine ratio” value ([5]; lowest dose) was “partial effect”. For the same compound, the “steady state AUC0–24h” value ([6]; 1‐mg/d human dose) was 2.97 µg/mL, the “steady state AUC0–24h” value ([6]; 5‐mg/d human dose) was 14.9 µg/mL and the “AUC 0–24, mean” value ([6]; day 1, 1 mg oral once daily) was 1030 ng·h/mL. For the same compound, the “AUC 0–24, median” value ([6]; day 1, 1 mg oral once daily) was 983 ng·h/mL, the “Cmax, mean” value ([6]; day 1, 1 mg oral once daily) was 57.4 ng/mL and the “Cmax, median” value ([6]; day 1, 1 mg oral once daily) was 53.8 ng/mL. For the same compound, the “Tmax, mean” value ([6]; day 1, 1 mg oral once daily) was 2.68 h, the “Tmax, median” value ([6]; day 1, 1 mg oral once daily) was 2.50 h and the “AUC 0–24, mean” value ([6]; day 1, 5 mg oral once daily) was 5310 ng·h/mL. The “AUC 0–24, median” value ([6]; day 1, 5 mg oral once daily) was 5310 ng·h/mL, the “Cmax, mean” value ([6]; day 1, 5 mg oral once daily) was 310 ng/mL and the “Cmax, median” value ([6]; day 1, 5 mg oral once daily) was 315 ng/mL. For the same compound, the “Tmax, mean” value ([6]; day 1, 5 mg oral once daily) was 2.42 h, the “Tmax, median” value ([6]; day 1, 5 mg oral once daily) was 2.50 h and the accumulation ratio ([6]; day 1 to day 14, 1 and 5 mg/d) was 2.5–2.9. The “AUC 0–24, mean” value ([6]; day 14, 1 mg oral once daily) was 2970 ng·h/mL, the “AUC 0–24, median” value ([6]; day 14, 1 mg oral once daily) was 2780 ng·h/mL and the “Cmax, mean” value ([6]; day 14, 1 mg oral once daily) was 152 ng/mL. For the same compound, the “Cmax, median” value ([6]; day 14, 1 mg oral once daily) was 147 ng/mL, the “Rac_AUC 0–24 (accumulation ratio), mean” value ([6]; day 14, 1 mg oral once daily) was 2.86 and the “Rac_AUC 0–24 (accumulation ratio), median” value ([6]; day 14, 1 mg oral once daily) was 2.70. The “Rac_C max (accumulation ratio), mean” value ([6]; day 14, 1 mg oral once daily) was 2.66, the “Rac_C max (accumulation ratio), median” value ([6]; day 14, 1 mg oral once daily) was 2.50 and the “Tmax, mean” value ([6]; day 14, 1 mg oral once daily) was 2.24 h. The “Tmax, median” value ([6]; day 14, 1 mg oral once daily) was 2.25 h, the “AUC 0–24, mean” value ([6]; day 14, 5 mg oral once daily) was 14900 ng·h/mL and the “AUC 0–24, median” value ([6]; day 14, 5 mg oral once daily) was 14800 ng·h/mL. The “Cmax, mean” value ([6]; day 14, 5 mg oral once daily) was 779 ng/mL, the “Cmax, median” value ([6]; day 14, 5 mg oral once daily) was 760 ng/mL and the “Rac_AUC 0–24 (accumulation ratio), mean” value ([6]; day 14, 5 mg oral once daily) was 2.79. The “Rac_AUC 0–24 (accumulation ratio), median” value ([6]; day 14, 5 mg oral once daily) was 2.73, the “Rac_C max (accumulation ratio), mean” value ([6]; day 14, 5 mg oral once daily) was 2.54 and the “Rac_C max (accumulation ratio), median” value ([6]; day 14, 5 mg oral once daily) was 2.46. The “Tmax, mean” value ([6]; day 14, 5 mg oral once daily) was 2.15 h, the “Tmax, median” value ([6]; day 14, 5 mg oral once daily) was 2.25 h and the “effect on heart rate” value [7] was “None of the doses of SAR247799 altered heart rate”. For the same compound, the heart rate increase [8] was “no increase”, the “heart rate, mean difference vs placebo (maximum decrease)” value [8] was −6.4 beats/min and the “mean heart rate increase” value [8] was 0–4 beats/min. The “Patients with TEAE: Arthropod sting” value [9] was 0 n (%), the “Patients with TEAE: Contusion” value [9] was 0 n (%) and the “Patients with TEAE: Diarrhoea” value [9] was 0 n (%). The “Patients with TEAE: Dyspepsia” value [9] was 0 n (%), the “Patients with TEAE: Headache” value [9] was 1 (6.7%) n (%) and the “Patients with TEAE: Injury, poisoning and procedural complications” value [9] was 0 n (%). For the same compound, the “Patients with TEAE: Leading to treatment discontinuation” value [9] was 0 n (%), the “Patients with TEAE: Nausea” value [9] was 1 (6.7%) n (%) and the “Patients with TEAE: Oropharyngeal pain” value [9] was 0 n (%). The “Patients with TEAE: Otitis externa” value [9] was 0 n (%), the “Patients with TEAE: Severe AE” value [9] was 0 n (%) and the “Patients with TEAE: Skin abrasion” value [9] was 0 n (%). For the same compound, the “Patients with TEAE: Traumatic haematoma” value [9] was 0 n (%), the “Patients with TEAE: Ventricular extrasystoles” value [9] was 0 n (%) and the tolerability [9] was “well tolerated”. The “overall effect on FMD” value [10] was “dose‐dependent improvement in FMD”, the “decrease in peripheral blood lymphocytes” value ([11]; high dose 0.0245% (w/w) chow) was 35% and the “effect on peripheral blood lymphocytes” value ([11]; intermediate dose 0.007% (w/w) chow) was “did not reduce lymphocytes”. For the same compound, the “effect on peripheral blood lymphocytes” value ([11]; low dose 0.002% (w/w) chow) was “did not reduce lymphocytes” and the “elimination half‐life” value [12] was 32 h.
